This is an account of results in publication PMC3769689 (Journal of medicinal chemistry, 2013).

“Also recorded” adds a separate entry of the source.

As a reminder, the CLint scaled is the rate of metabolic loss divided by the concentration. A low value points to slow turnover. The term Vd denotes the apparent volume that relates the amount in the body to the concentration in plasma or blood. High values mean wide distribution into tissue, low ones little distribution into tissue. One may read the clearance as a measure of how efficiently the substance is removed, as volume per time. One may read the IC50 as the point on the concentration scale where inhibition reaches its midpoint. A higher IC50 goes with weaker potency in that assay. Broadly, the Kp is the ratio of the level in a tissue or fluid to that in plasma or blood. By AUC(0-t) is commonly meant exposure summed from dosing to a finite time, without extrapolation to infinity. Low readings indicate low exposure, high ones high exposure.

Series [1] in a line: rat microsomal clearance. The series is classed as in vitro ADME. Particulars: for Rat CLHEP: predicted hepatic clearance in vitro; for Rat CLHEP / CLint scaled at 1 µM: rat; for CLint scaled at 1 µM: microsomes.
Series [2] in a line: rat IV PK. In kind it is in vivo. Particulars: plasma.
Series [3] deals with T1, mGlu3 (Rattus norvegicus, UniProt P31422). The series can be described thus: mGlu3 calcium mobilization assay. The series is classed as cell-based. Background: Calcium flux is commonly read through the fluorescence of an indicator in the cells.
Series [4] addresses T1, mGlu3. Particulars: cited from earlier work.
Series [5] addresses mGlu1 (Homo sapiens, UniProt Q13255). The experiment in a line: mGluR selectivity, mGlu1. In kind it is cell-based.
The target of series [6] is mGlu4 (Homo sapiens, UniProt Q14833). The series can be described thus: mGluR selectivity, mGlu4. In kind it is cell-based.
For series [7], the target named is mGlu5 (Homo sapiens, UniProt P41594). The experiment in a line: mGluR selectivity, mGlu5. In kind it is cell-based.
For series [8], the target named is mGlu6 (Homo sapiens, UniProt O15303). The experiment in a line: mGluR selectivity, mGlu6. The series is classed as cell-based.
Series [9] has as its target mGlu7 (Homo sapiens, UniProt Q14831). The experiment in a line: mGluR selectivity, mGlu7. In kind it is cell-based.
The target in series [10] is mGlu8 (Homo sapiens, UniProt O00222). The series can be described thus: mGluR selectivity, mGlu8. In kind it is cell-based.
In series [11] the target is T1, mGlu3. The experiment in a line: progressive fold shift assay with glutamate. In kind it is cell-based.
Series [12] concerns the target T1, mGlu3. The experiment in a line: probe dependence, glutamate vs LY379268. In kind it is cell-based. Particulars: glutamate vs LY379268 as agonist.
Series [13] in a line: human microsomal clearance. The series is classed as in vitro ADME.
The target in series [14] is DAT (Homo sapiens, UniProt Q01959). The series can be described thus: functional activity at DAT.
The target of series [15] is 5-HT2B (Homo sapiens, UniProt P41595). The experiment in a line: functional activity at 5-HT2B.
Series [16] can be described thus: mouse tissue distribution study. Particulars: cassette, IP. The series is classed as in vivo. Summed up: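 Mice received the test compounds together as a cassette by intraperitoneal injection. Plasma and brain tissue were then analysed by LC/MS/MS to measure compound exposure in each and derive the brain-to-plasma ratio.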
A short description of series [17]: in vivo rat PK. Particulars: 10 mg/kg.
The nature of series [18]: metabolite identification. In kind it is in vitro ADME.

T1 sequence (P31422 23-879): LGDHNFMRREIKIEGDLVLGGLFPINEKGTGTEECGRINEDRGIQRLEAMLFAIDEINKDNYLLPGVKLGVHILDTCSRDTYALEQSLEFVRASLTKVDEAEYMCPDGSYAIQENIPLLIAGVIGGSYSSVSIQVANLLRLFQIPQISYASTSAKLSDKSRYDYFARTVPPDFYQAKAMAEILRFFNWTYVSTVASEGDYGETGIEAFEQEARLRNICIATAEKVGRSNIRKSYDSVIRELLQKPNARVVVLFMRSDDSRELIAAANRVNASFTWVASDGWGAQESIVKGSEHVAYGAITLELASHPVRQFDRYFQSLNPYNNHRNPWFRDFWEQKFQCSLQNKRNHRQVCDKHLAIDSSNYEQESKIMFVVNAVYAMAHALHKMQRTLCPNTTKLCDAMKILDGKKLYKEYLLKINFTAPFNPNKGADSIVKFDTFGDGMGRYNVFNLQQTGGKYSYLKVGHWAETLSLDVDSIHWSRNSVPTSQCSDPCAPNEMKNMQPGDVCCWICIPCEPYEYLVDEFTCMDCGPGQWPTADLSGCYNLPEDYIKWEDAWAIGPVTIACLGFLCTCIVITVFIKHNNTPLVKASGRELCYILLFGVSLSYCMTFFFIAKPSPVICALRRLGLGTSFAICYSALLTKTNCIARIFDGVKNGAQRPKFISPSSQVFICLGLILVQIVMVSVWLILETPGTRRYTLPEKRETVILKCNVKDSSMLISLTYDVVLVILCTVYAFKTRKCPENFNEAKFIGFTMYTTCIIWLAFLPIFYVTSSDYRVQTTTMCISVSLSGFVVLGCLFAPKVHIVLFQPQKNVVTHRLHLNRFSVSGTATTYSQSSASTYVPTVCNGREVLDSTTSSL
Sequence of mGlu6 (O15303 25-877): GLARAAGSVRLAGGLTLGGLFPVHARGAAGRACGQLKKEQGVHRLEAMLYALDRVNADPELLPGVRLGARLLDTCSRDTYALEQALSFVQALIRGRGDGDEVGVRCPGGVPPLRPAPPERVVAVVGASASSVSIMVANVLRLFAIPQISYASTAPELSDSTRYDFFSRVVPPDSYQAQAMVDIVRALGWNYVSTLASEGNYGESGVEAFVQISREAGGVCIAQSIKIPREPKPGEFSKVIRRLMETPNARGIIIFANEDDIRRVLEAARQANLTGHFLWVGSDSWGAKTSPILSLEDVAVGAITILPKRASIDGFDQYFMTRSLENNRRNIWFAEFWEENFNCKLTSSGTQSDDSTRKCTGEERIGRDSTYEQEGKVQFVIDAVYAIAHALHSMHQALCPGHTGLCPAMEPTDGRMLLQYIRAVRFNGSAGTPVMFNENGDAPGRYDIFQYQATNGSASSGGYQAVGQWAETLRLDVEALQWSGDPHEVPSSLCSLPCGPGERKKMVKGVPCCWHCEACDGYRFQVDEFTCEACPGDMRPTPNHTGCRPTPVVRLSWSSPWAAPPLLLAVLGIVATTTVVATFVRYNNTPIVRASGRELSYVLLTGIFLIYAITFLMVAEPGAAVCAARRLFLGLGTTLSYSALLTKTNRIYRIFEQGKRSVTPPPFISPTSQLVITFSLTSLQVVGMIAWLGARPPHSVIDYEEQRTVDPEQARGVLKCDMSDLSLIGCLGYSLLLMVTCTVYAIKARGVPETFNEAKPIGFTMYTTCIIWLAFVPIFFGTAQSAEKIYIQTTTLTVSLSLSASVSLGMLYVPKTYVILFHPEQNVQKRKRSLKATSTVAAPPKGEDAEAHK
Sequence of mGlu8 (O00222 34-908): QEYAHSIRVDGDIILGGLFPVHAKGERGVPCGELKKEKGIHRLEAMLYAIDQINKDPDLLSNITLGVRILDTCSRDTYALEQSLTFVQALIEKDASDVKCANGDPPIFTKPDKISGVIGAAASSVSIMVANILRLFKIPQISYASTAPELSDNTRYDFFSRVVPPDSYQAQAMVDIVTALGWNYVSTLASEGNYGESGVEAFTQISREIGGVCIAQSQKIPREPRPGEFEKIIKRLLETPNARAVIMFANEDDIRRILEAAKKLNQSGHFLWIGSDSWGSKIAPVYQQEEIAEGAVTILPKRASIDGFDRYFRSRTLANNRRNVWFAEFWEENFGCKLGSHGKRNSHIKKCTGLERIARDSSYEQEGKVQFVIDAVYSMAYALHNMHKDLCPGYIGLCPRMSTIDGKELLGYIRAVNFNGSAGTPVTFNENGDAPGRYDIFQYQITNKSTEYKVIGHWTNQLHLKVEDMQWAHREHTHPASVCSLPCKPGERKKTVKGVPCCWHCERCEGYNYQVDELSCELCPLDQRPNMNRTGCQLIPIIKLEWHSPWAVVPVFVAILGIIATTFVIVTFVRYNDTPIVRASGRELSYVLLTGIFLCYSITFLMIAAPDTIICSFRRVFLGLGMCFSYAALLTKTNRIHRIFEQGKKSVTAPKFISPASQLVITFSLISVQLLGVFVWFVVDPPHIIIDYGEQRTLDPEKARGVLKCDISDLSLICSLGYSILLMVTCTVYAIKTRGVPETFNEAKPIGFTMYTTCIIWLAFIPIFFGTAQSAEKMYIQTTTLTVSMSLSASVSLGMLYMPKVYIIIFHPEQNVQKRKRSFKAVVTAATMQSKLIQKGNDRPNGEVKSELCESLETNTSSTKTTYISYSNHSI
Sequence of 5-HT2B (P41595 whole entry): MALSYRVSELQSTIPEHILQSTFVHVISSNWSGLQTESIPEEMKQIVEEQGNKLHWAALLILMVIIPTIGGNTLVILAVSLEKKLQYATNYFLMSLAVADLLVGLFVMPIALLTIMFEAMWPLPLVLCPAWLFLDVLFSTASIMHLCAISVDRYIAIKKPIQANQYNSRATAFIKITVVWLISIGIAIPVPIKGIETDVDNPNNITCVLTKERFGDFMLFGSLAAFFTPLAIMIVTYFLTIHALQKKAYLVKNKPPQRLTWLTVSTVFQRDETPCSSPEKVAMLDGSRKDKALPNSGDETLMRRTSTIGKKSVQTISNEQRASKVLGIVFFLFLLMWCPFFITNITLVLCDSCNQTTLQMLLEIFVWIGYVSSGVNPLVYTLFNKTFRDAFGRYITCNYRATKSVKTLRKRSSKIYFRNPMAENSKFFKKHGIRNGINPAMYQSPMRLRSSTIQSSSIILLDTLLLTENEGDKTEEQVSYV
Sequence of mGlu1 (Q13255 19-1194): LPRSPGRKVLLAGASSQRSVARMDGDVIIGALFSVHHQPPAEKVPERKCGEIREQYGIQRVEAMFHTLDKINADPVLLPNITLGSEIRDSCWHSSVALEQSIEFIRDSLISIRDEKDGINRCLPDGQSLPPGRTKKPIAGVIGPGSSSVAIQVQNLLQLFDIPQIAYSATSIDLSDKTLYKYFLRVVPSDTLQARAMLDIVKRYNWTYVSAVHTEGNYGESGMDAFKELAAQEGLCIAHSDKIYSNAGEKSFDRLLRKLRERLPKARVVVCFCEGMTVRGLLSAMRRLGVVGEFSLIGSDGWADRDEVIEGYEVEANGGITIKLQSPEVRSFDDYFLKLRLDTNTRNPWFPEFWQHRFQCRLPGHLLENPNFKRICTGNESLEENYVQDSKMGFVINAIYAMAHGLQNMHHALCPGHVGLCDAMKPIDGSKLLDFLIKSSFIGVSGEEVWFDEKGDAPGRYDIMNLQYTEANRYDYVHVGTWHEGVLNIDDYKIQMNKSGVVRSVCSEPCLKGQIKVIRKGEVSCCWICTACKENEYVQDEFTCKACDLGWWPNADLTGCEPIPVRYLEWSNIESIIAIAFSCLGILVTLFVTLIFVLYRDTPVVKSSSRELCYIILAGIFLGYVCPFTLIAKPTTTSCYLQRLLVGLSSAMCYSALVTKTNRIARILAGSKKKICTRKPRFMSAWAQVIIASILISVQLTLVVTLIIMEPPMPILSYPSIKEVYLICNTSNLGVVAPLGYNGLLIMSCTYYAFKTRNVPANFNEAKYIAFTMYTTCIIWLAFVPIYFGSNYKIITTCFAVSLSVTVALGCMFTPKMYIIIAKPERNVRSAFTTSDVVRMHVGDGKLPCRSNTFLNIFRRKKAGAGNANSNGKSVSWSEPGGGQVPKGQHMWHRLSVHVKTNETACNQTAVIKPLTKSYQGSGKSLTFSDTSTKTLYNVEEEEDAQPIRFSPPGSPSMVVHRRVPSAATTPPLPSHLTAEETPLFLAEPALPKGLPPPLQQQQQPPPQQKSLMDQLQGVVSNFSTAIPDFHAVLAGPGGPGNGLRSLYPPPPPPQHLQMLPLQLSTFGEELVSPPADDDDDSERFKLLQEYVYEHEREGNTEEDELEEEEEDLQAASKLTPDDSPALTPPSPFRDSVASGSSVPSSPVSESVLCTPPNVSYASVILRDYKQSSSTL
Sequence of DAT (Q01959 whole entry): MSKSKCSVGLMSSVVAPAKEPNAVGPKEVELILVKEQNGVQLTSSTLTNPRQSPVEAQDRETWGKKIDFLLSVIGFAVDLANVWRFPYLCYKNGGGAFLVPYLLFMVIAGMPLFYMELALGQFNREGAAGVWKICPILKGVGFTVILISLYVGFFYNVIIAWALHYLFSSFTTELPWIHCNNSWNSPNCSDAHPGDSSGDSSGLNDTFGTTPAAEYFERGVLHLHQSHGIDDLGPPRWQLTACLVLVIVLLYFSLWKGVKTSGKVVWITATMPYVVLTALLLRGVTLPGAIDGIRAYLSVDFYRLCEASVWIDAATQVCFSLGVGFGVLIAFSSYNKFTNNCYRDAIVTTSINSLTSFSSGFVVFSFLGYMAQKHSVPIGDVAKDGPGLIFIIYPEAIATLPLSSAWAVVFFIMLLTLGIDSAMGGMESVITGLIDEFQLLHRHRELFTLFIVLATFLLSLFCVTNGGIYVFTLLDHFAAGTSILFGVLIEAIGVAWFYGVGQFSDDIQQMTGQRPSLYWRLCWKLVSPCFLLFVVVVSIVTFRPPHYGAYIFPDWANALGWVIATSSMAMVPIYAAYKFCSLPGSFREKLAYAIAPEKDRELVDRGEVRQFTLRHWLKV

Regarding `COc1ccc(C#Cc2ccc(C(=O)N3CCC[C@@H](O)C3)cc2)cc1` [8d], in series [1], the “Rat CLHEP” value was 52.7 mL/min/kg and the intrinsic metabolic clearance (CLint scaled) at 1 µM stood at 214 mL/min/kg. In [2], this compound registered a Vd of 0.22 L/kg and a clearance of 6.2 mL/min/kg.
`COc1ccc(C#Cc2ccc(C(=O)N3CCCC(OC)C3)cc2)cc1` (centres unmarked) [8b]: the “mGlu3 NAM activity (in words)” value in [3] was “lost”.
Regarding `COc1ccc(C#Cc2ccc(C(=O)N3CCC[C@@H](CO)C3)cc2)cc1` [compound 3], the “selectivity vs. mGlu2” value in [4] is > 15 fold.
As to `COc1ccc(C#Cc2ccc(C(=O)N3CCC[C@@H](O)C3)c(F)c2)cc1` [compound 9], the “mGlu3 NAM activity (in words)” value in series [3] is on record as “sub-micromolar”. Moreover, the IC50 in series [5], in series [6], in [7], in series [8], in [9] and in series [10] was > 30 µM throughout. In addition, the “mode of antagonism with respect to glutamate” value in series [11] is “non-competitive antagonism; also recorded: non-competitive decrease in the EC80”. Besides, in [12], the probe dependence result is “no differences; also recorded: equipotent and efficacious”. Besides, the “Rat CLHEP” value in series [1] is 54.1 mL/min/kg. For the same compound, in series [1], the CLint scaled at 1 µM came out at 239 mL/min/kg. Also, the “stability in rat microsomes” value in [1] (words) was “unstable”. Further, in series [13] (predicted hepatic clearance in vitro, human), the “Human CLHEP” value is recorded as 18.9 mL/min/kg. Further, the “stability in human microsomes” value in [13] (words) is recorded as “unstable”. In addition, the “functional activity at DAT” value in series [14] is recorded as “no functional activity”. In addition, the “functional activity at 5-HT2B” value in series [15] is given as “no functional activity”. In series [16], this compound came in with a BrainAUC of 3.37 µM. Besides, in series [16], the plasmaAUC was determined as 3.71 µM. The “Brain AUC0-6” value in series [17] (IP, 0-6 h) was determined as 9.6 µM·h. The same compound yielded a Kp in series [17] (brain and plasma, ip) of 0.3. In series [17] (plasma, ip), this compound returned an AUC(0-t) of 33.1 µM·h. The Vd in series [2] stood at 0.21 L/kg. This compound also returned a clearance in [2] of 5.2 mL/min/kg. Besides, the major metabolite result in series [18] is “P450-mediated O-demethylation”.
Turning to `COc1ccc(C#Cc2ccc(C(=O)N3CCC[C@@H](O)C3)cc2F)cc1` [compound 10], in series [3], the “mGlu3 NAM activity (in words)” value is “sub-micromolar”.
`[2H]C([2H])([2H])Oc1ccc(C#Cc2ccc(C(=O)N3CCC[C@@H](O)C3)c(F)c2)cc1` [compound 12]: the “Rat CLHEP” value in series [1] is 35.9 mL/min/kg. Besides, in series [2], the Vd was determined as 0.18 L/kg and the clearance worked out at 2.9 mL/min/kg.
`[2H]C([2H])([2H])Oc1ccc(C#Cc2ccc(C(=O)N3CCC[C@@H](O)C3)cc2)cc1` [compound 11]: in [1], the “Rat CLHEP” value is listed as 40.7 mL/min/kg and the CLint scaled at 1 µM is 97.3 mL/min/kg. In [2], the Vd is 0.21 L/kg and the clearance came out at 3.3 mL/min/kg.
